# aDG glyco act = activators of alpha-DG glycosylation, primary screen, uHTS, Pro5-aDG cells, AlphaScreen | actives 0.22% (n = 360,000) | alpha-DG glycosylation AlphaScreen (IIH6); 0% Pro5, 100% B10-LARGE cell signal | AID 624168, 2012 | activation, % at 10 µM;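 active = activation of at least 8% versus controls, or a plate z-score of at least 8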;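 note: Pro5 are CHO cells carrying HIG-tagged alpha-DG that lacks glycosylation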
# GRK2 inh = compounds blocking aptamer binding on GRK2 – biochemical, human GRK2, bead flow cytometry, HTS, primary screen | Beta-adrenergic receptor kinase 1 (Homo sapiens), P25098 | FAM-aptamer displacement from GRK2 | inhibition of aptamer binding, % at 10 µM | actives 0.59% (n = 330,000) | AID 488847, 2010;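 active = inhibition of aptamer binding above 40%, roughly 3 SD of noise, on plates passing a quality check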;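 note: median bead fluorescence of bound FAM aptamer so fluorescent compounds give negative values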
# Target sequence (P25098 whole entry, looked up): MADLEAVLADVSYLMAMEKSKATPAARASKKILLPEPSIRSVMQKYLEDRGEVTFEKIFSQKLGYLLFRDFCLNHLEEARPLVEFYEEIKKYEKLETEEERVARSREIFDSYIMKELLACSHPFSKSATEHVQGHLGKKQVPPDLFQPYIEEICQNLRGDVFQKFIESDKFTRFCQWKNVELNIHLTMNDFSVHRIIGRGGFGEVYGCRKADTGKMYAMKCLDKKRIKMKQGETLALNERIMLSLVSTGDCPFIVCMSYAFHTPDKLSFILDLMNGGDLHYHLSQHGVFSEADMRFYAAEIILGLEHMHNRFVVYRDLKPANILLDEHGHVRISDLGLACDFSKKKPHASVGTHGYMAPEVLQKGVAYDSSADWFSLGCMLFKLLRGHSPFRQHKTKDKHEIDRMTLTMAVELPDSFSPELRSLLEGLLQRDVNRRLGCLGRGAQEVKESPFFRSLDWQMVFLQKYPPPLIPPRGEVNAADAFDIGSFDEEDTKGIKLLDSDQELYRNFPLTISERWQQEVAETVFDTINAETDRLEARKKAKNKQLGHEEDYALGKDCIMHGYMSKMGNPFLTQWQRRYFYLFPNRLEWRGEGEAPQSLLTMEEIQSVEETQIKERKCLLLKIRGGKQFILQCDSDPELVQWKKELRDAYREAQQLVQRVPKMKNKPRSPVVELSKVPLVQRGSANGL
# CaV13 ICDI inh = Disruptors of the CACNA1D IQ motif to Ca2+-dependent inactivation inhibitor domain association, primary screening, Förster resonance energy transfer in intact living … | HEK cells, CFP/YFP FRET ICDI-IQ, plate reader, 10 min; percent FRET-ratio fall versus neutral wells | actives 0.098% (n = 340,000) | inhibition, % at 12.3 µM;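 active = mean replicate inhibition of at least 30% and at least 1% of replicates passing that level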;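 note: 0% = median of the neutral control wells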
# proCasp7 act = procaspase-7 activators, primary screen, counter-screen for procaspase-3 activator project, biochemical, absorbance, HTS, human. recombinant procaspase-7, Ac-DEVD-pNA absorbance 405 nm; D23A/D198A/D206A triple mutant, cannot self-cleave; scale: DMSO 0, 5 µM enzyme 100. activation, % at 8.5 µM. actives 0.093% (n = 330,000);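 active = percent activation above the screen-wide mean plus 3 SD, cut at about 25% in these data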
#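 Test system: Procaspase-7 triple mutant (PC-7 D3A). Also added: Ac-DEVD-pNA substrate, 400 µM as added. Schedule: 1 h enzyme–compound preincubation and 2 h substrate reaction, both 25 °C. Signal: p-Nitroaniline absorbance at 405 nm, read at 0 and 120 min. Control set: low DMSO alone, high DMSO plus 5 µM PC-7.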
# T cell modulator = modulators of CD8 T cell-vesicle binding, primary screen, mouse 2C CD8+ T cells, flow cytometry; AID 2052, 2009; actives 0.068% (n = 330,000); response (vesicle binding), % at 7 µM; 2C CD8+ T cell-vesicle binding; hits give low values;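 active = response, share of CD8 T cells binding vesicles, and their 90th percentile fluorescence all below set limits, cut at about 80% in these data, passing the limit was not always enough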;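 note: values below 100% mean blocked vesicle binding to the CD8+ T cells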
#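 incubation = binding step 1.5 h, 37 °C, antibody labelling 20 min, ice | test system = 2C mouse CD8+ T cells | read-out basis = percent CD8+ FL2 mean versus row control | controls = Peptide-free naked vesicles (low) and QL9 vesicles with 0.7% DMSO vehicle (high) | detection = flow cytometry of vesicle-bound cells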
# procasp3 activ = activators of human procaspase-3 D3A mutant, primary screen, biochemical, absorbance, PC-3 D3A mutant, single concentration; Caspase-3 (Homo sapiens), P42574; recombinant procaspase-3 D3A, Ac-DEVD-pNA absorbance 405 nm; activation, % at 8.5 µM; actives 0.11% (n = 330,000);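 active = activation above the mean of all tested compounds plus 3 SD, cut at about 21% in these data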;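 note: 0% = DMSO alone and 100% = DMSO wells spiked with extra 5 µM PC-3 D3A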
#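 Test system: Procaspase-3 D3A mutant; medium: Zinc-free HEPES/NaCl buffer with 0.01% Triton X-100 at pH 7.4; reagent: DEVD-pNA substrate; doses: one concentration, 8.5 µM nominal, 0.8% DMSO; times: 1 h preincubation plus 2 h reaction at 25 °C; signal: Epi-absorbance at 405 nm of released p-nitroaniline, 0 and 120 min; replicates: singlicate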
# Active calls of the source: *; i = inactive; nt = no result shown; + = active, no number. Shown are actives, neighbours in structure and some others; about 1.1% of the full set was active somewhere.
SMILES,aDG glyco act,GRK2 inh,CaV13 ICDI inh,proCasp7 act,T cell modulator,procasp3 activ
CC(=O)Nc1ccc2nc(NC(=O)c3cccs3)sc2c1,-0.1,6.0,-2.7,-3.1,196.8,-4.3
CCc1nnc(NC(=O)c2ccc(-c3ccccc3F)o2)s1,-0.3,1.0,136.0*,3.8,231.4,3.5
Cc1cc(Cl)c(OCCCSc2nc(C)cc(=O)[nH]2)c(Br)c1,-0.1,0.0,-8.0,-4.8,74.5*,-2.9
CCc1cc(CNC(=O)c2ccc(OC3CCN(CCc4ccccc4)CC3)cc2)on1,0.3,49.0*,-2.8,11.0,67.4,3.2
COc1ccc(C2(CNC(=O)/C=C\c3ccco3)CCCC2)cc1OC,0.0,48.0*,-3.9,-7.2,254.6,-12.2
COc1ccc(-c2cc(C(=O)NCc3ccc(F)cc3)[nH]n2)c(C)c1,-0.1,nt,-4.7,nt,nt,nt
Cn1c(=N)c(S(=O)(=O)c2ccccc2)cc2c(=O)n3ccccc3nc21,0.7,0.0,34.5*,-26.3,450.1,-33.1
CSC1=NSC2=NC(=O)/C(=C/c3coc4ccc(O)cc4c3=O)C(=N)N12,-0.4,7.0,126.3*,-3.7,313.9,-13.5
CC(C)(CNC(=O)c1cc2c(s1)CCCC2)N1CCOCC1,-0.1,0.0,-5.9,0.8,68.5*,4.2
CN(CC(=O)Nc1cccc(F)c1)C(=O)c1cccc(S(=O)(=O)N2CCN(c3ccc(F)cc3)CC2)c1,1.7,nt,-6.8,nt,nt,nt
O=C(/C=C/c1cccs1)NNC(=O)c1cccc([N+](=O)[O-])c1,-0.2,4.0,-9.4,-5.2,435.2,-7.0
Cc1cc(C)n(C(=O)Cc2cn3ccsc3n2)n1,-0.1,0.0,nt,0.0,72.2*,6.4
COc1cccc(/C=C2\SC(=O)N(CCC(=O)NNC(=O)c3ccccc3Cl)C2=O)c1,0.4,0.0,-5.0,-1.4,10.1*,10.9
CCCCCn1c(CN2CCN(C(=O)c3ccco3)CC2)nc2c1c(=O)n(C)c(=O)n2C,0.3,0.0,-4.7,-2.6,506.1,4.9
CC(=C/C(=O)O)/C=C/c1ccc(Cl)o1,-0.4,30.0,-0.3,-15.5,391.9,-10.9
O=C(Cc1ccccc1)NCC(=O)N/N=C/c1ccc([N+](=O)[O-])s1,2.4,0.0,-3.0,5.9,168.5,-5.6
C#CCOc1ccc(C2C(C#N)=C(N)Oc3cc(O)ccc32)cc1 (stereo not drawn),-0.1,0.0,+,0.3,299.1,-2.2
CN(C)c1ccc(C(C(=O)NCC2CCCO2)N(Cc2ccccc2)C(=O)c2snc(C(N)=O)c2N)cc1 (stereo not drawn),-0.3,1.0,-7.1,-0.3,422.1,1.1
Cc1cccc(-n2ncc3c(N4CCCC4)ncnc32)c1,-0.1,0.0,-4.5,3.2,0.0*,1.4
COCCn1c(C)cc(C(=O)CN2C(=O)NC3(CCCCCCC3)C2=O)c1C,-0.2,3.0,-9.0,0.7,0.0*,-5.2
Cc1cc(OC(C)C(=O)NCc2cccnc2)c2c(C)cc(=O)oc2c1 (stereo not drawn),0.4,1.0,-15.0,-0.5,318.0,-3.2
N#CC1=C(N)OC2=C(C(=O)CCC2)C1c1cc2c(cc1Cl)OCO2 (stereo not drawn),-0.1,1.0,-4.7,-7.8,251.1,-2.6
CC(/C=C/c1ccc(C)o1)=C\C(=O)O,-0.1,2.0,-4.9,-17.6,66.1*,-9.9
O=C(c1cccc(F)c1)N1CCc2ccccc2C1,-0.2,0.0,-8.2,10.8,385.5,2.4
CCOC(=O)C1Nc2ccc(Br)cc2C2C=CCC12 (stereo not drawn),0.2,0.0,-21.8,-10.2,240.1,6.4
SMILES,aDG glyco act,GRK2 inh,CaV13 ICDI inh,proCasp7 act,T cell modulator,procasp3 activ
Cc1ccc(C(=O)NCCc2nnc3ccc(SCC(=O)NCc4ccc(F)cc4)nn23)cc1,0.0,1.0,-2.9,4.4,411.7,-6.4
COc1ccc(CC2(CO)CCN(CC3=Cc4cc(Cl)ccc4OC3)CC2)cc1,13.0*,4.0,-3.8,-4.6,274.1,-10.6
CCOc1ccc(C2C(C#N)=C(N)Oc3cc(O)ccc32)cc1OCC (stereo not drawn),-0.1,0.0,57.7*,-4.3,310.2,-1.3
O=C(/C(Br)=C/Nc1cc(Cl)ccc1Cl)C(F)(F)F,0.0,86.0*,-6.3,4.2,329.6,-4.9
c1ccc(CSc2ccc(-c3ccc4c(c3)OCO4)nn2)cc1,0.1,1.0,-4.1,3.7,920.1,4.7
COc1ccc(N2CCN(C(=O)[C@@H](NC(=O)c3ccccc3Cl)C(C)C)CC2)cc1,0.2,0.0,-18.2,0.9,336.9,12.2
NC(=O)c1cc2ccc(O)cc2oc1=NCc1ccccc1,-0.3,0.0,33.5*,-17.9,530.6,-21.7
O=C(CNS(=O)(=O)c1ccc(Br)cc1)N1CCN(Cc2ccccc2)CC1,-0.1,0.0,nt,-11.0,557.5,-6.2
CCCCNS(=O)(=O)c1ccc(OCC(=O)OC)cc1,0.2,1.0,-4.9,9.3,6.7*,6.4
CCN(CC(=O)NCc1cccs1)C(=O)c1cccc(S(=O)(=O)N(C)C)c1,-0.1,1.0,-11.1,16.6,603.6,3.9
COc1ccc(C(=O)c2c(C(F)(F)F)oc3c2C(=O)c2ccccc2C3=O)cc1OC,5.7*,0.0,-0.7,-2.2,268.7,4.5
CCn1c(=NC(=O)CSC(C)=O)sc2cc(OC)ccc21,0.0,3.0,39.5*,1.6,646.8,4.7
CCCOc1ccc(N2C(=O)CC(N(C(=O)c3ccco3)c3ccc(OCCC)cc3)C2=O)cc1 (stereo not drawn),0.0,0.0,-7.0,-3.6,0.0*,-7.7
COc1ccc(CCNC(=O)c2cc(S(=O)(=O)N3CCCCC3)c[nH]2)cc1OC,-0.1,4.0,43.2*,-0.8,842.0,-1.1
Cc1ccc(CSc2nnc(SCC(=O)N/N=C/C=C/c3ccco3)s2)cc1,0.2,83.0*,-5.5,0.2,260.9,5.3
CCc1ccc(C(=O)CN2C(=O)NC(C)(CCc3ccccc3)C2=O)cc1 (stereo not drawn),0.0,0.0,-2.6,-0.3,311.7,2.6
CC1CCCC/C1=N\NC(=S)Nc1ccccc1 (stereo not drawn),-0.3,0.0,-2.9,-6.5,581.5,-8.3

# Bioassay records deposited in PubChem BioAssay by several laboratories.
